Test results from the RNAGym collection of RNA variant scans (doi:10.1126/science.aae0568).
Variants at the floor of the assay were thinned out.

B1: tRNA (parent)
chain: GUUCCGUUGGCGUAAUGGUAACGCGUCUCCCUCCUAAGGAGAAGACUGCGGGUUCGAGUCCCGUACGGAACG

Variants of: B1
Test: yeast fitness relative to wild type (ratio to wild type); higher = fitter; tRNA-Arg(CCU), competitive growth, 37 C, YPD
Summary of the method: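 Amplicons of the tRNA-Arg(CCU) gene were sequenced, 100-nucleotide paired-end, from the start population and from each end population of a pooled yeast competition. The competition, in six parallel replicates, lasted 24 hours in YPD at 37°C. Fitness relative to wild type was calculated from changes in genotype frequencies. Genotypes had to have ≥ 100 starting reads, and estimates < 0.5 were set to 0.5.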
U26A C61G A70U gave a yeast fitness of 0.764.
Variant U26A C62A has a yeast fitness of 0.803.
With U26A C66A the yeast fitness was 0.572.
With U26A C66U the yeast fitness was 0.824.
U26A G39A gave a yeast fitness of 0.87.
Variant U26A G39A G41C has a yeast fitness of no more than 0.5.
For U26A G39A G41C U54C, the yeast fitness was no more than 0.5.
With U26A G41C A65G G67A the yeast fitness was no more than 0.5.
For U26A G41C C46U, the yeast fitness was 0.797.
U26A G44C A57C A69U gave a yeast fitness of 0.653.
With U26A G44C C55U G67U the yeast fitness was 0.759.
In the case of U26A G48A C62A, the yeast fitness is reported as 0.605.
In the case of U26A G48C, the yeast fitness is reported as 0.78.
With U26A G50A the yeast fitness was 0.875.
For U26A G51A, the yeast fitness was 0.769.
For U26A G52C, the yeast fitness was 0.645.
U26A G52U C55A showed a yeast fitness of 0.616.
For U26A G58C A65G, the yeast fitness was 0.611.
U26A G63A G68C A69G showed a yeast fitness of no more than 0.5.
U26A G63C A69U showed a yeast fitness of 0.527.
With U26A G67A the yeast fitness was 0.905.
U26A U28A C30G gave a yeast fitness of 0.584.
In the case of U26A U28C C30G, the yeast fitness is reported as no more than 0.5.
With U26A U35C G68A the yeast fitness was 0.631.
U26A U47A C61A showed a yeast fitness of no more than 0.5.
Variant U26A U53A A65G has a yeast fitness of no more than 0.5.
For U26A U54A, the yeast fitness was 0.589.
U26A U54A C55U gave a yeast fitness of no more than 0.5.
U26A U54A G58A gave a yeast fitness of no more than 0.5.
U26A U64A gave a yeast fitness of 0.788.
U26A U64G A65U A69C showed a yeast fitness of no more than 0.5.
U26C A36C gave a yeast fitness of 0.559.
U26C A36C C62A gave a yeast fitness of no more than 0.5.
Work on U26C A36G A45G yielded a yeast fitness of no more than 0.5.
U26C A37G G67C showed a yeast fitness of 0.614.
For U26C A37U, the yeast fitness was 0.702.
Variant U26C A37U A45U G63A has a yeast fitness of no more than 0.5.
Variant U26C A37U U47C U54A has a yeast fitness of no more than 0.5.
In the case of U26C A40C C46U A65G G68C, the yeast fitness is reported as no more than 0.5.
Work on U26C A40G yielded a yeast fitness of 1.03.
U26C A40G C49U showed a yeast fitness of 0.502.
Work on U26C A42C yielded a yeast fitness of 0.828.
U26C A42C U54A gave a yeast fitness of no more than 0.5.
For U26C A42U, the yeast fitness was 1.01.
Work on U26C A42U A69C yielded a yeast fitness of 0.669.
Work on U26C A42U G56A yielded a yeast fitness of 0.651.
U26C A43U A70U gave a yeast fitness of 0.707.
For U26C A43U G63A, the yeast fitness was 0.658.
In the case of U26C A45C, the yeast fitness is reported as 0.857.
U26C A45U G68C gave a yeast fitness of no more than 0.5.
Work on U26C A57G yielded a yeast fitness of 0.984.
U26C A57U gave a yeast fitness of 0.793.
U26C A70G gave a yeast fitness of 0.915.
For U26C C27G A40C, the yeast fitness was no more than 0.5.
Variant U26C C27G A40C C66U has a yeast fitness of no more than 0.5.
U26C C27G A69C showed a yeast fitness of no more than 0.5.
In the case of U26C C27G C33G A37U G41A A57G C62G, the yeast fitness is reported as no more than 0.5.
Work on U26C C27G C34G G67A yielded a yeast fitness of no more than 0.5.
Variant U26C C27G C60G C62U has a yeast fitness of 0.624.
U26C C27U A57G showed a yeast fitness of 0.725.
Variant U26C C27U C62A has a yeast fitness of 0.658.
With U26C C29A A36C the yeast fitness was no more than 0.5.
In the case of U26C C29A G67C, the yeast fitness is reported as no more than 0.5.
Variant U26C C29U C61U has a yeast fitness of no more than 0.5.
For U26C C30A C49U, the yeast fitness was 0.533.
U26C C30G C34A C49G G50A U64A gave a yeast fitness of no more than 0.5.
Variant U26C C30G C34A C62U has a yeast fitness of no more than 0.5.
For U26C C30G C61U, the yeast fitness was no more than 0.5.
U26C C30G G41A C60G C62U G68A showed a yeast fitness of no more than 0.5.
Work on U26C C30U yielded a yeast fitness of 0.67.
For U26C C30U C61A, the yeast fitness was 0.571.
U26C C30U G44C G51A C61U gave a yeast fitness of no more than 0.5.
U26C C30U U47A showed a yeast fitness of 0.749.
Work on U26C C30U U59A A69U yielded a yeast fitness of no more than 0.5.
In the case of U26C C31A A42U, the yeast fitness is reported as 0.9.
Variant U26C C31A C66G has a yeast fitness of no more than 0.5.
In the case of U26C C31G, the yeast fitness is reported as 0.875.
For U26C C31U, the yeast fitness was 1.07.
In the case of U26C C31U A43G, the yeast fitness is reported as 1.12.
U26C C31U C49G gave a yeast fitness of 0.622.
U26C C33G A42C C49G G58C C62G showed a yeast fitness of 0.616.
In the case of U26C C33G A42U, the yeast fitness is reported as no more than 0.5.
Variant U26C C33U A40U has a yeast fitness of no more than 0.5.
U26C C33U G52C gave a yeast fitness of 0.609.
U26C C33U U53A C66A showed a yeast fitness of no more than 0.5.
Work on U26C C46A yielded a yeast fitness of 0.882.
For U26C C46A U47G G50A A69C, the yeast fitness was no more than 0.5.
Work on U26C C46A U47G G50A C61A G67A yielded a yeast fitness of no more than 0.5.
Work on U26C C46G yielded a yeast fitness of 0.894.
U26C C46U gave a yeast fitness of 0.928.
U26C C49A G67A gave a yeast fitness of no more than 0.5.
U26C C49G showed a yeast fitness of 0.842.
In the case of U26C C49G C55U, the yeast fitness is reported as no more than 0.5.
In the case of U26C C55U, the yeast fitness is reported as 0.617.
U26C C60A gave a yeast fitness of 0.572.
U26C C61G showed a yeast fitness of 0.591.
For U26C C61G C62G, the yeast fitness was no more than 0.5.
U26C C66A showed a yeast fitness of 0.631.
U26C G39A U59A C60G C62U gave a yeast fitness of no more than 0.5.
Work on U26C G41C yielded a yeast fitness of 0.947.
U26C G48C showed a yeast fitness of 0.86.
For U26C G51A, the yeast fitness was 0.774.
In the case of U26C G56C, the yeast fitness is reported as 0.697.
U26C G56C A57C A70U gave a yeast fitness of no more than 0.5.
For U26C G56C A65G, the yeast fitness was no more than 0.5.
With U26C G58A the yeast fitness was 1.
U26C G63A gave a yeast fitness of 0.916.
Variant U26C G67U has a yeast fitness of 0.696.
Work on U26C G68A yielded a yeast fitness of 0.863.
Variant U26C G68U has a yeast fitness of 0.821.
U26C U28A showed a yeast fitness of 0.727.
U26C U28A A65U gave a yeast fitness of 0.524.
Variant U26C U28C has a yeast fitness of 0.81.
In the case of U26C U28C C29G C34A, the yeast fitness is reported as no more than 0.5.
With U26C U28C C46G C62G G67U the yeast fitness was no more than 0.5.
With U26C U32A C34U G38C G51A C60U C62U the yeast fitness was no more than 0.5.
For U26C U32C, the yeast fitness was 0.874.
With U26C U32C A37G C66U A69C the yeast fitness was no more than 0.5.
U26C U32C A70G gave a yeast fitness of 0.659.
U26C U32C C33G A42C C49G G58C C62G gave a yeast fitness of no more than 0.5.
U26C U32C U47A gave a yeast fitness of no more than 0.5.
U26C U35A C62U showed a yeast fitness of 0.523.
In the case of U26C U35C A37G, the yeast fitness is reported as 0.528.
Variant U26C U35C A37U has a yeast fitness of no more than 0.5.
With U26C U35C U64G A65G C66G the yeast fitness was no more than 0.5.
Work on U26C U35G yielded a yeast fitness of 0.615.
For U26C U35G G50A C62U, the yeast fitness was no more than 0.5.
Variant U26C U47A has a yeast fitness of 0.721.
For U26C U54C, the yeast fitness was 0.887.
In the case of U26C U64A, the yeast fitness is reported as 0.699.
With U26G A36U the yeast fitness was 0.714.
In the case of U26G A37C, the yeast fitness is reported as 0.652.
In the case of U26G A37G G51C, the yeast fitness is reported as 0.801.
U26G A40G gave a yeast fitness of 0.778.
For U26G A42C U47C, the yeast fitness was 0.816.
With U26G A42G A43C C46G the yeast fitness was 0.677.
U26G A42U gave a yeast fitness of 0.795.
U26G A45C gave a yeast fitness of 0.795.
In the case of U26G A45G C46U U53G, the yeast fitness is reported as 0.599.
In the case of U26G A45G C46U U53G G63A C66U A69U, the yeast fitness is reported as no more than 0.5.
For U26G A45U G50A, the yeast fitness was 0.535.
U26G A69C showed a yeast fitness of 0.948.
Variant U26G A70U has a yeast fitness of 0.896.
U26G C27G A57C showed a yeast fitness of 0.558.
In the case of U26G C27G A57C C66U A69U, the yeast fitness is reported as no more than 0.5.
In the case of U26G C27G C33U G39C U47C C49U, the yeast fitness is reported as no more than 0.5.
U26G C27G U47A U54C C62U showed a yeast fitness of no more than 0.5.
With U26G C27U the yeast fitness was 0.801.
In the case of U26G C27U C49U C66U, the yeast fitness is reported as 0.577.
Work on U26G C29A A42C yielded a yeast fitness of 0.586.
U26G C29G A45C showed a yeast fitness of no more than 0.5.
U26G C29U A65U showed a yeast fitness of no more than 0.5.
Variant U26G C30U U32G G52C has a yeast fitness of no more than 0.5.
Work on U26G C31G A40C C49U C66A yielded a yeast fitness of 0.587.
For U26G C31U C55U, the yeast fitness was 0.564.
U26G C31U G68C gave a yeast fitness of 0.636.
With U26G C34G A37C C66A the yeast fitness was no more than 0.5.
Work on U26G C46A A65G yielded a yeast fitness of 0.682.
U26G C46G gave a yeast fitness of 0.807.
Work on U26G C49U yielded a yeast fitness of 0.974.
For U26G C55G, the yeast fitness was 0.636.
For U26G C55G U59A U64G, the yeast fitness was no more than 0.5.
With U26G C61U G67A the yeast fitness was no more than 0.5.
Work on U26G C62G yielded a yeast fitness of 0.755.
U26G C62U showed a yeast fitness of 0.842.
U26G G39C A45G A57C C61G showed a yeast fitness of 0.592.
For U26G G48A C61U, the yeast fitness was 0.94.
